Assay results taken from ChEMBL document CHEMBL3526095, “Characterization of the in vitro and in vivo metabolism and disposition and cytochrome P450 inhibition/induction profile of saxagliptin in human” (Drug Metab Dispos, 2012).

What was measured:
[1] = system: Liver microsome; test: Drug metabolism in human liver microsomes assessed as formation of 5-hydroxy saxagliptin Michaelis-Menten kinetic analysis; format: ADME
Outline: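 M2 formation kinetics measured in triplicate at twelve saxagliptin concentrations from 1 to 800 µM. Enzyme source was pooled HLM (0.25 mg/ml, 30 min, 37°C) or expressed CYP3A4 or CYP3A5 (10 pmol/ml, 10 min). Incubations contained 1 mM NADPH and 2 mM MgCl2 in phosphate buffer pH 7.4.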

[2] = system: Hepatocyte; test: Cytotoxicity against human hepatocytes up to 25 uM by lactate dehydrogenase assay; format: cell-based
[3] = system: Hepatocyte; test: Induction of CYP2B6 mRNA expression in human hepatocytes assessed as bupropion hydroxylation up to 25 uM by LC-MS/MS analysis; format: ADME, cell-based
Outline: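 Freshly isolated primary human hepatocytes from three donors were dosed once daily for 3 consecutive days at 0.2, 1, 5 and 25 µM, with 0.1% DMSO as vehicle control and phenobarbital 1000 µM as the CYP2B6 inducer control. Microsomes were then incubated with 250 µM bupropion at 0.02 mg/ml protein, and metabolite formed was measured by LC-MS/MS. Fold induction is relative to DMSO.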

[4] = Drug metabolism in human assessed as parent compound level in feces at 50 mg, po after up to 168 hrs by LC-MS/MS analysis; format: ADME, organism-based; conditions: read-out: Drug metabolism
[5] = biological target: T1, Cytochrome P450 3A5 (Homo sapiens, UniProt P20815); test: Drug metabolism assessed as human CYP3A5-mediated 5-hydroxy saxagliptin formation at 10 uM after 30 mins by LC-MS/MS analysis; format: ADME; conditions: recombinant enzyme, 0.5 h
T1 sequence (P20815 whole entry): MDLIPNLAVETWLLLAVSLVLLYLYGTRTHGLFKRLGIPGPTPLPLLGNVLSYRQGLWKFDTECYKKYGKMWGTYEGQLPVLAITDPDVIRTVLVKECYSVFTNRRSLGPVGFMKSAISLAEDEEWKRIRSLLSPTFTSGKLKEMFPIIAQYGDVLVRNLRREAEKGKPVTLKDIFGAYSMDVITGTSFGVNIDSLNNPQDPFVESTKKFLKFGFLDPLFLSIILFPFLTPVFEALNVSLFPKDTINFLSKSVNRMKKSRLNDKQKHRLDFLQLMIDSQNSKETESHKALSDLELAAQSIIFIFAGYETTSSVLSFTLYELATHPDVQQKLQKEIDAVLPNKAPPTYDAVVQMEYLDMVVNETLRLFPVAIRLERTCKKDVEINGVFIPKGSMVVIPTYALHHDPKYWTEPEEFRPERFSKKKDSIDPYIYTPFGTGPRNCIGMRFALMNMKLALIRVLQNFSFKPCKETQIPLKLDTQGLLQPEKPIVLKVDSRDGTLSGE

[6] = Drug metabolism in human assessed as metabolite level in urine at 50 mg, po up to 168 hrs by LC-MS/MS analysis; format: ADME, organism-based; conditions: in vivo
Outline: (§1)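 Single 50-mg oral solution dose of [14C]saxagliptin (91.5 µCi) given to healthy male subjects after a 10-h fast. Urine collected as 0–12 h and 12–24 h pools, then in 24-h intervals to 168 h. Saxagliptin and M2 measured by validated positive-ESI LC-MS/MS with MRM; urine standard curves 25–5000 ng/ml for saxagliptin and 50–10,000 ng/ml for M2.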

[7] = system: Hepatocyte; test: Cytotoxicity against human hepatocytes up to 100 uM by lactate dehydrogenase assay; format: cell-based
[8] = Drug level in human urine treated with 50 mg, po of [14C]saxagliptin up to 168 hrs by LC-MS/MS analysis; format: ADME, organism-based; conditions: in vivo; outline: as §1
[9] = biological target: T1, Cytochrome P450 3A5; test: Drug metabolism assessed as human CYP3A5-mediated metabolite formation treated with 10 uM of [14C]saxagliptin after 30 mins by LC-MS/MS analysis; format: ADME; conditions: recombinant enzyme, 0.5 h
Outline: (§2)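 Expressed human CYP3A4 or CYP3A5 at 500 pmol/ml, incubated with 10 µM [14C]saxagliptin and 1 mM NADPH in 100 mM phosphate buffer pH 7.4 at 37°C for 30 min. Stopped with ice-cold acetonitrile; analysed by LC-MS/MS and off-line radioanalysis.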

[10] = system: Hepatocyte; test: Induction of CYP3A4 mRNA expression in human hepatocytes assessed as testosterone 6beta-hydroxylation up to 100 uM by LC-MS/MS analysis; format: ADME, cell-based
Outline: (§3)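 Primary hepatocytes from three donors treated once daily for 3 days: saxagliptin 0.2–25 µM, M2 0.2–100 µM, 0.1% DMSO as vehicle. Microsomal activity assayed by LC-MS/MS: phenacetin 100 µM with 0.02 mg/ml protein (CYP1A2), bupropion 250 µM with 0.02 mg/ml (CYP2B6), testosterone 200 µM with 0.01 mg/ml (CYP3A4). mRNA measured by TaqMan qPCR as 2^ΔCT relative to endogenous control and DMSO.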

[11] = system: Hepatocyte; test: Induction of CYP2B6 mRNA expression in human hepatocytes assessed as bupropion hydroxylation up to 100 uM by LC-MS/MS analysis; format: ADME, cell-based; outline: as §3
[12] = biological target: T2, Cytochrome P450 3A4 (Homo sapiens, UniProt P08684); test: Drug metabolism assessed as human CYP3A4-mediated metabolite formation treated with 10 uM of [14C]saxagliptin after 30 mins by LC-MS/MS analysis; format: ADME; conditions: recombinant enzyme, 0.5 h; outline: as §2
T2 sequence (P08684 whole entry): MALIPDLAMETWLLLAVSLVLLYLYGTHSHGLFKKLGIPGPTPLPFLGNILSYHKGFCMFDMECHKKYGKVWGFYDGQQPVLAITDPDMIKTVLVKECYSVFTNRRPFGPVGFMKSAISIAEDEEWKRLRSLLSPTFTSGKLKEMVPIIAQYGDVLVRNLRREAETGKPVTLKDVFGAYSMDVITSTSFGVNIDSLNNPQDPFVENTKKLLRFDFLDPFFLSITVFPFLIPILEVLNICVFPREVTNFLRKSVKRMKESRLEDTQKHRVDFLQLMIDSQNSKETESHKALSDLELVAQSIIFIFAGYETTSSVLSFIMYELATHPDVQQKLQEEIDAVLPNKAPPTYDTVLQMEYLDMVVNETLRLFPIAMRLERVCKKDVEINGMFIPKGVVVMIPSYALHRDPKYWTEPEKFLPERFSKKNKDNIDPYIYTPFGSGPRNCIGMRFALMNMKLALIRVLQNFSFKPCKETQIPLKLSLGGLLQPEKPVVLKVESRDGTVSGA

[13] = system: Hepatocyte; test: Induction of CYP1A2 mRNA expression in human hepatocytes assessed as phenacetin O-deethylation up to 100 uM by LC-MS/MS analysis; format: ADME, cell-based; outline: as §3
[14] = biological target: T2, Cytochrome P450 3A4; test: Inhibition of CYP3A4 in human liver microsomes assessed as testosterone 6beta-hydroxylation preincubated for 15 mins by LC-MS/MS analysis in presence of NADPH; format: ADME
[15] = biological target: T3, Cytochrome P450 2A6 (Homo sapiens, UniProt P11509); test: Inhibition of CYP2A6 in human liver microsomes assessed as coumarin 7-hydroxylation after 3 mins by LC-MS/MS analysis in presence of NADPH; format: ADME
T3 sequence (P11509 whole entry): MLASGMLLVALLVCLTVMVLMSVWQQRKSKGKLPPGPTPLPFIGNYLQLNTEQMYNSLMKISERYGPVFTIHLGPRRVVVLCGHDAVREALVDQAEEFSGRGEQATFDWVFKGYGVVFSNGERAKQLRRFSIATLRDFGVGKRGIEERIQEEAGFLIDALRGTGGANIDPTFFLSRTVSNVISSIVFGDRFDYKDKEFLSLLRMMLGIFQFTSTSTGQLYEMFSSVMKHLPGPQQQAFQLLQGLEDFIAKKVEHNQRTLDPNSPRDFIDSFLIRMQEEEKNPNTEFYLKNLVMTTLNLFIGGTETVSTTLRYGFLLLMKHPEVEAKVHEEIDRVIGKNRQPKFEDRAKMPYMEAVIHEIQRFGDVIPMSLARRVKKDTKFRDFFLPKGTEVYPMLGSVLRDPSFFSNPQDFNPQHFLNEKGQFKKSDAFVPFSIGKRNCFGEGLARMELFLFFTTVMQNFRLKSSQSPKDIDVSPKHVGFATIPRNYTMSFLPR

[16] = biological target: T2, Cytochrome P450 3A4; test: Inhibition of CYP3A4 in human liver microsomes assessed as midazolam 1'-hydroxylation preincubated for 15 mins by LC-MS/MS analysis; format: ADME
[17] = biological target: T4, Cytochrome P450 1A2 (Homo sapiens, UniProt P05177); test: Inhibition of CYP1A2 in human liver microsomes assessed as phenacetin O-deethylation preincubated for 15 mins by LC-MS/MS analysis in presence of NADPH; format: ADME
T4 sequence (P05177 whole entry): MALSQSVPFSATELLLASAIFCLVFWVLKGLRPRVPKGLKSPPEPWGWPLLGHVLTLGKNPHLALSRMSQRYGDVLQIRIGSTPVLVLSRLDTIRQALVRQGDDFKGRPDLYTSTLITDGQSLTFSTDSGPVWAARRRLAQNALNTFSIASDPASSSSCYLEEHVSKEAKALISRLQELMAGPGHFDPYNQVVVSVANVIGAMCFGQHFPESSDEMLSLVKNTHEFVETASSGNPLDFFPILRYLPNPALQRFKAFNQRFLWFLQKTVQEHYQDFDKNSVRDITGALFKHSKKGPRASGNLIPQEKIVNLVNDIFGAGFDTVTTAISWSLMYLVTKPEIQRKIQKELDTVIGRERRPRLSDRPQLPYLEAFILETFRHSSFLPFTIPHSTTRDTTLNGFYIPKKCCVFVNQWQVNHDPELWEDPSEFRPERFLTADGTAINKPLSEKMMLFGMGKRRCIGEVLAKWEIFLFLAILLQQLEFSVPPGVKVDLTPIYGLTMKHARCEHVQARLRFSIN

SMILES: N#C[C@@H]1C[C@@H]2C[C@@H]2N1C(=O)[C@@H](N)C12CC3CC(CC(O)(C3)C1)C2 [SAXAGLIPTIN ANHYDROUS]
- Km [1]: 94.8 µM
- Vmax [1]: 496 pmol/min
- Activity [2]: Non-toxic
- Activity [3]: Not Active
- dose excreted at 168 h [4]: 0.5%
- Drug metabolism [5]: metabolite_detected
- Drug metabolism [6]: metabolite_detected

SMILES: N#C[C@@H]1C[C@@H]2C[C@@H]2N1C(=O)[C@@H](N)C12CC3CC(O)(CC(O)(C3)C1)C2
- Activity [7]: Non-toxic
- Drug metabolism [8]: metabolite_detected
- Drug metabolism [9]: metabolite_detected
- Activity [10]: Not Active
- Activity [11]: Not Active
- Drug metabolism [12]: metabolite_detected
- Activity [13]: Not Active
- IC50 [14]: > 200 µM
- IC50 [15]: > 200 µM
- IC50 [16]: > 200 µM
- IC50 [17]: > 200 µM
